Screening data as filed in PubChem.
An excerpt weighted towards active compounds, which were near 2% of everything screened.
Runt-SMMHC FRET: inhibitors of human RUNX1 Runt domain binding to CBFb-SMMHC | inhibition, % at 20 µM | Cerulean-Runt/Venus-CBFb-SMMHC FRET ratio 530/480, 1 h | AID 1434 | Q01196+Q13951 | 220,000 tested, 0.74% active;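 active = mean inhibition across duplicate retests at 20 µM reaching about 50%, limit read from the data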;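 also: inhibitors lower the FRET ratio by blocking Runt binding to CBFb-SMMHC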
MEX-5 binding: C. elegans MEX-5 TCR-2 RNA binding activity; MEX-5/FITC-TCR2 RNA binding, fluorescence polarization; stronger effect = lower value; AID 1832; 300,000 tested, 0.38% active; Q9XUB2; activity score (negative = inhibition of binding), % at 10 µM;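 active = inhibition past about -25% in most replicates, and total fluorescence under double the plate's negative control median, limit read from the data; inconclusive = replicates evenly split on the limit, or fluorescence at least double controls; inactive = too little inhibition in most replicates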
PKD1 kinase inh: blocks activity of human protein kinase D1 | Q15139 | PKD1 kinase fluorescence polarization assay | inhibition, % (concentration not given with the values) | 200,000 tested, 0.056% active | AID 797
RanGTP-Impb inh: disruptors of Ran-importin-beta complex formation – biochemical, FRET, CFP-Ran, YFP-importin-beta, homogeneous, primary screen. cell-free CFP-Ran/YFP-importin-beta FRET ratio. inhibition, % (test concentration not listed). 300,000 tested, 1.1% active;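 active = more than half of the replicate wells show a fall in the fluorescence ratio signal beyond about 16%, limit read from the data, passing the limit was not always enough; inconclusive = exactly half of the replicate wells pass the set limit; inactive = fewer than half of replicates pass the limit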
EBV gp42 inh: blocks Epstein-Barr virus glycoprotein 42 binding; 220,000 tested, 0.42% active; Fluorescence polarization binding assay, mP read-out; inhibition, % (tested at 21.74 µM); Q1HVG2; AID 1085
Target sequence (Q1HVG2 whole entry, looked up): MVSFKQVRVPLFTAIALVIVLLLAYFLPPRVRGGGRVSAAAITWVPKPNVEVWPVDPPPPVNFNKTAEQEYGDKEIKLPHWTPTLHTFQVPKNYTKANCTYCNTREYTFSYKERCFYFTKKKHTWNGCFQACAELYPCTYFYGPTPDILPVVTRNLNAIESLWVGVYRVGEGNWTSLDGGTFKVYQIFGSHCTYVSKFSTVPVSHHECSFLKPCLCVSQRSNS
Runt-CBFb FRET: inhibitors of human RUNX1 Runt domain binding to CBFb | AID 1496 | Cerulean-Runt/Venus-CBFb FRET ratio 530/480, 1 h | 220,000 tested, 0.46% active | inhibition, % at 20 µM | Q01196+Q13951;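 active = inhibition over about 50% at 20 µM in the single-dose screen, limit read from the data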
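Doses: 20 µM compound in 1% DMSO | Material: Cerulean-labeled Runt domain protein | Amount: Each fluorescent fusion protein 100 nM | Schedule: Two 1 h room-temperature incubations shielded from light | Measured by: FRET fluorescence | Evaluation: Loss of energy transfer signal | Controls: Unlabeled CBFb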
Hits are given with their value; – = inactive; ? = inconclusive; · = not tested or not shown; + = active, no number. Rule as the data show it, unless noted: active = inhibition above about 50%; inactive = the rest.

SMILES | Runt-SMMHC FRET | MEX-5 binding | PKD1 kinase inh | RanGTP-Impb inh | EBV gp42 inh | Runt-CBFb FRET
CC(=Nc1cccc(O)c1)c1sc2ccccc2c1O | – | – | – | 29 | – | –
CCOC(=O)CC(=O)CSc1nc2ccc(C)cc2cc1C#N | – | · | – | · | – | –
CCOc1ccc(CCNC(=O)CSc2nc3ncc(Cl)cc3[nH]2)cc1OCC | · | – | · | – | · | ·
CCc1ccc(-c2ccc(C(=O)O)c(C)n2)cc1 | – | – | – | – | – | –
CCn1c(CNC(=O)C2CCCCC2)cc2cc(C)ccc21 | · | – | · | – | · | ·
COCCCN(C(=O)c1cc2c(s1)CCCCC2)c1c(N)n(Cc2ccccc2)c(=O)[nH]c1=O | · | – | · | – | · | ·
Cc1cc(O)cc2c(=O)c3ccccc3sc12 | – | – | – | ? | – | –
N#Cc1c(N)n(CCCN2CCOCC2)c2nc3ccccc3nc12 | 62.5 | · | – | · | · | 84.5
CCCCOc1ccc(C2C3CN(C(=O)OCC)CC=C3C(C#N)=C(N)C2(C#N)C#N)cc1OC (stereo not drawn) | – | – | – | – | – | –
COc1cc(OC)c2c(=O)c(OC)c(-c3ccc(OC)c(OC)c3)oc2c1 | 61 | – | – | – | – | –
Cc1oc(C)c2c(=O)ccc3c(c12)OC(N)=C(C#N)C3c1ccccc1Cl (stereo not drawn) | – | – | – | 28 | – | –
COc1ccc(-n2c(N)c(C#N)c3ccc([N+](=O)[O-])cc3c2=O)cc1 | – | – | – | – | 52 | –
CN1CCN(c2nc(-c3ccccc3)c3cc(Cl)ccc3n2)CC1 | 57 | – | – | ? | – | –
COc1ccc(/C=N/Nc2cc(C)nc(-n3nc(C)cc3C)n2)cc1 | – | – | – | – | – | –
O=C(O)c1ccc2c(c1)[C@@H]1C=CC[C@@H]1[C@H](c1ccccn1)N2 | · | -100 | – | – | · | ·
O=c1cc(N2CCCCC2)nc2n1CCCS2 | – | – | – | 158.9 | – | –
CCNC(=S)N(Cc1cc2cc(C)c(C)cc2[nH]c1=O)C1CCCC1 | · | – | – | – | – | ·
Cc1cccc(-n2cnc3c(sc4nc(N5CCOCC5)c5c(c43)CCCC5)c2=O)c1 | – | – | · | – | – | –
CCOc1nc(-c2ccccc2)c2cc(Br)ccc2n1 | · | – | · | – | · | ·
CC(=O)c1cc2c(cc1NC(=O)Nc1cccc(Cl)c1)OCCO2 | 62 | – | – | ? | – | –
CCN(CC)c1ccc2cc(C(=O)Nc3ccccn3)c(=O)oc2c1 | 62 | – | – | 161 | – | –
COc1ccc(-c2ccc(CCC(=O)O)n2NC(=O)c2cccs2)cc1 | – | – | – | – | – | –
Nc1nnc2c(n1)CCCC2 | – | -32 | – | – | – | –
COC(=O)c1n[nH]c2ccccc12 | – | – | – | 24 | – | –
CCC(C)[C@H](NC(=O)[C@@H]1CSC2c3ccccc3C(=O)N21)C(=O)N1CCCCC1 (stereo partly drawn) | · | – | · | – | · | ·
SMILES | Runt-SMMHC FRET | MEX-5 binding | PKD1 kinase inh | RanGTP-Impb inh | EBV gp42 inh | Runt-CBFb FRET
CC1(C)CC(=O)C=C(Nc2ccc([N+](=O)[O-])cc2)C1 | · | – | · | – | · | ·
CN(C(=O)c1ccc(NC(=O)C2CC=CCC2C(=O)O)cc1)c1ccccc1 (stereo not drawn) | – | – | – | 25 | – | –
O=C(O)C1Nc2c(O)cccc2C2C=CCC12 (stereo not drawn) | – | · | – | · | 108 | –
CC(=O)N1CCc2c(sc(NC(=O)CS(=O)(=O)c3ccc(F)cc3)c2C(N)=O)C1 | · | – | · | 21 | · | ·
COc1ccc(-c2cc(=O)c(C(=O)c3ccc(C)cc3)n[nH]2)cc1 | – | – | – | – | – | –
O=C1/C(=C/c2ccco2)Oc2c1ccc(O)c2CN1CCCCC1 | – | ? | – | – | 51 | –
CCCCCCOC(=O)C(C#N)c1nc2ccccc2nc1N1CCCCC1 (stereo not drawn) | – | – | – | 31 | – | –
